SUMO1-SIM PPI = modulators of SUMO1 protein-protein interactions, primary screen, biochemical, uHTS | Small ubiquitin-related modifier 1 (Homo sapiens), P63165 | SUMO1 binding to a labelled peptide, TR-FRET, 1 h | inhibition, % at 20 µM | actives 0.33% (n = 360,000) | AID 602429, 2012; in the data active means inhibition above about 37%
STEP inh = STEP phosphatase inhibitors, primary screen, biochemical, fluorescence intensity, uHTS. inhibition, % at 20 µM. recombinant STEP, OMFP fluorogenic substrate. AID 588621, 2011. actives 0.25% (n = 360,000);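 active means inhibition at 20 µM, scaled per plate between control wells, above about 37%, limit read from the data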;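 further: 0% = DMSO with enzyme and substrate and 100% = substrate only without enzyme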
Target sequence (P54829 whole entry, looked up): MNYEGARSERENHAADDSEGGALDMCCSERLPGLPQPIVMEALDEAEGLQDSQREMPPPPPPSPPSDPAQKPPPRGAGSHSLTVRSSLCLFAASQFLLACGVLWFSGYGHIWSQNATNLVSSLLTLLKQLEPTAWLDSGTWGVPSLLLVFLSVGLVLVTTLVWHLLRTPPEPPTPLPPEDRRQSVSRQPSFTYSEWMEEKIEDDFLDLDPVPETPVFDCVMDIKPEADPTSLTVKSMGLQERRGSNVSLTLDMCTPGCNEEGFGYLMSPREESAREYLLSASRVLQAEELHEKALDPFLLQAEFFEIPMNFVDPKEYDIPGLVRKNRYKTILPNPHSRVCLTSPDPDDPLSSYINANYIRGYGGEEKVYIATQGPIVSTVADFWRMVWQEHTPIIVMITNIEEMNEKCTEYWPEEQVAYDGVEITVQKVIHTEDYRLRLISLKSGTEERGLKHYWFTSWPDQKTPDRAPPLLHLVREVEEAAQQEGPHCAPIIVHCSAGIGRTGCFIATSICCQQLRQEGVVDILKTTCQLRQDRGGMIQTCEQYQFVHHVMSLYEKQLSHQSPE
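System: STEP phosphatase, cell-free reaction; Buffer or medium: Bis-Tris pH 6.0 buffer with DTT, detergent; Incubation: 20 min at room temperature, dark; Measured by: fluorescence, 480/540 nm.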
LMPTP block = LMPTP phosphatase inhibitors, primary screen, biochemical, fluorescence intensity, uHTS; Low molecular weight phosphotyrosine protein phosphatase (Homo sapiens), P24666; recombinant LMPTP-A, OMFP fluorogenic substrate; inhibition, % at 20 µM; actives 0.22% (n = 360,000); AID 651560, 2012;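 active means compounds that cut the enzyme signal by at least half of the control window in the single-dose screen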;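 further: plate controls were DMSO wells with enzyme plus substrate for no effect and substrate without enzyme for full effect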
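Assay system: LMPTP-A enzyme. Input: 0.625 nM LMPTP-A final. Probe or stimulus: 400 µM OMFP. Compound dosing: single 20 µM dose. Schedule: 50 min dark incubation at room temperature. Detection: fluorescence intensity of OMFP turnover product. Read-out: percent inhibition versus substrate-only and uninhibited controls. Benchmarks: no-enzyme low control, uninhibited high control.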
GRK2 inh = compounds blocking aptamer binding on GRK2 – biochemical, human GRK2, bead flow cytometry, HTS, primary screen; Beta-adrenergic receptor kinase 1 (Homo sapiens), P25098; FAM-aptamer displacement from GRK2; inhibition of aptamer binding, % at 10 µM; actives 0.59% (n = 330,000);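 active means inhibition of aptamer binding above 40%, roughly 3 SD of noise, on plates passing a quality check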;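 further: median bead fluorescence of bound FAM aptamer so fluorescent compounds give negative values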
DNMT1 inh = human DNMT1 methyltransferase inhibitors, primary screen, biochemical, molecular beacon, fluorescence, HinP1I cleavage, uHTS; inhibition (reported as % activation of signal), % at 10 µM; AID 588458, 2011; actives 0.83% (n = 360,000); DNA (cytosine-5)-methyltransferase 1 (Homo sapiens), P26358; in the data active means inhibition above about 50%
Scp1 inh = Scp-1 phosphatase inhibitors, primary screen, biochemical, colorimetric, uHTS | actives 0.88% (n = 340,000) | Recombinant Scp1, phosphopeptide, malachite green phosphate absorbance | Carboxy-terminal domain RNA polymerase II polypeptide A small phosphatase 1 (Homo … | inhibition, % at 20 µM;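 active means inhibition above about 50% at 20 µM, limit read from the data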;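 further: plate controls were DMSO wells with enzyme for no effect and wells lacking enzyme for full effect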
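Test system: SCP-1 catalytic domain; Buffer or medium: Acidic Tris acetate buffer with magnesium and detergent; Also added: Phosphorylated 17-residue peptide substrate; Compound: single 20 µM dose, 1% DMSO; Schedule: enzyme reaction 45 min at room temperature, colour 5 min, stabilisation 30 min; Signal: Phosphate-binding colour reagent, absorbance read at 630 nm.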
DNMT1 inh conf = DNMT1 methyltransferase inhibitor retest, confirmation, biochemical, molecular beacon, fluorescence, single concentration; DNMT1 molecular beacon HinP1I cleavage; AID 602385, 2012; inhibition, % at 10 µM; shares compounds with DNMT1 inh; actives 8% (n = 2,300);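 active means average inhibition of at least 30% in the single-concentration confirmation test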
DNMT1 interf = shows spectral interference in the DNMT1 beacon assay. shares compounds with DNMT1 inh. DNMT1 molecular beacon spectral interference counterscreen, fluorescence 485/520. activation (fluorescence interference), % at 10 µM. actives 1% (n = 2,300). AID 602387;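 active means activation of at least 30% at 10 µM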;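 further: DNMT1 catalytic domain with a HinP1I cleavage step and a FAM/dabcyl DNA beacon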
An asterisk follows results filed as active; · = no result given. A selection: hits, their analogues and other compounds. The true share with any hit is near 2.2%.

SMILES	SUMO1-SIM PPI	STEP inh	LMPTP block	GRK2 inh	DNMT1 inh	Scp1 inh	DNMT1 inh conf	DNMT1 interf
CC(=O)N1CCc2c(sc(NC(=O)Cc3ccc(C)cc3C)c2C#N)C1	-2	-1	0	3	0	-2	·	·
Cc1ccc(NC(=O)c2nc[nH]c2C(=O)NCCCNC(=O)c2[nH]cnc2C(=O)Nc2ccc(C)cc2)cc1	2	-2	0	4	59*	-2	8	0
O=C(O)c1ccc(-c2ccc(/C=C3\NC(=O)N(Cc4ccc(Cl)cc4)C3=O)o2)cc1	19	2	6	·	19	42	·	·
CSCCC(C(=O)NC(C)(C)C)n1c(-c2cccc(NC(C)=O)c2)nc2ccccc21 (stereo not drawn)	-2	·	0	·	·	·	·	·
COc1ccc(S(=O)(=O)N2CCOCC2)cc1NC(=O)COc1ccc2c(C)cc(=O)oc2c1	3	0	1	0	-1	-3	·	·
COc1ccc(S(=O)(=O)Nc2cccc3c2O[C@H](CN(C)C(=O)Nc2ccc4c(c2)OCO4)[C@@H](C)CN([C@H](C)CO)C3=O)cc1	3	0	-1	6	-2	5	·	·
CC(C)C(N)c1csc(Nc2ccc(S(C)(=O)=O)cc2)n1 (stereo not drawn)	0	-2	-1	·	1	·	·	·
COC(=O)COc1ccc(S(=O)(=O)Nc2ccccc2SC)cc1	-1	-1	-1	0	79*	-28	4	8
O=C(C(=O)N1CCN(c2ccccc2)CC1)c1ccccc1	0	·	0	·	·	·	·	·
O=C(Nc1cccc(N2CCCC2)c1)c1cccs1	7	1	17	0	59*	-8	3	5
c1coc(-c2nc3ccccc3nc2-c2ccco2)c1	30	9	21	6	103*	44	1	4
CC1=C(C(=O)Nc2ccccc2)C(c2ccc(C)o2)n2c(s/c(=C/c3ccccc3)c2=O)=N1 (stereo not drawn)	-7	1	1	0	84*	1	3	0
O=c1[nH]c(Nc2ccccn2)cc2ccccc12	9	3	4	1	30	-4	·	·
CCCc1nnc(NS(=O)(=O)c2ccc(OC)cc2)s1	1	-3	1	0	72*	4	2	2
CC1=NN2C(=N)/C(=C\c3ccc(SCc4ccccc4)o3)C(=O)N=C2S1	5	5	3	0	64*	20	3	2
CCOC(=O)/C=c1\s/c(=C\c2ccc3cc(OC)ccc3c2)c(=O)n1CC(=O)NCC1CCCO1 (stereo not drawn)	-1	-3	-1	2	58*	-8	7	-1
N#CCCN(C(=O)COC(=O)COc1ccccc1Cc1ccccc1)c1ccccc1	2	-2	3	2	60*	-14	2	4
O=C(CNC(=O)Cc1ccccc1)NCC(=O)OCc1ccccc1	1	3	-1	0	68*	1	0	3
O=C(Cc1ccc(S(=O)(=O)N2CCOCC2)s1)NCC1CCCCC1	3	1	2	3	3	20	·	·
O=C(Oc1ccc2ccc(=O)oc2c1)c1ccccc1	8	5	7	0	4	-5	·	·

Screening results (PubChem BioAssay)
